# Source: PubChem BioAssay
# AHR act – activates the human aryl hydrocarbon receptor | AHR-responsive luciferase reporter cells, luminescence | activation, % at 5 µM | 320,000 tested, 2.5% active | AID 2796; in the data active = activation above about 47%;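 also: 0% = vehicle wells and 100% = reference agonist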
# Target sequence (P35869 whole entry, looked up): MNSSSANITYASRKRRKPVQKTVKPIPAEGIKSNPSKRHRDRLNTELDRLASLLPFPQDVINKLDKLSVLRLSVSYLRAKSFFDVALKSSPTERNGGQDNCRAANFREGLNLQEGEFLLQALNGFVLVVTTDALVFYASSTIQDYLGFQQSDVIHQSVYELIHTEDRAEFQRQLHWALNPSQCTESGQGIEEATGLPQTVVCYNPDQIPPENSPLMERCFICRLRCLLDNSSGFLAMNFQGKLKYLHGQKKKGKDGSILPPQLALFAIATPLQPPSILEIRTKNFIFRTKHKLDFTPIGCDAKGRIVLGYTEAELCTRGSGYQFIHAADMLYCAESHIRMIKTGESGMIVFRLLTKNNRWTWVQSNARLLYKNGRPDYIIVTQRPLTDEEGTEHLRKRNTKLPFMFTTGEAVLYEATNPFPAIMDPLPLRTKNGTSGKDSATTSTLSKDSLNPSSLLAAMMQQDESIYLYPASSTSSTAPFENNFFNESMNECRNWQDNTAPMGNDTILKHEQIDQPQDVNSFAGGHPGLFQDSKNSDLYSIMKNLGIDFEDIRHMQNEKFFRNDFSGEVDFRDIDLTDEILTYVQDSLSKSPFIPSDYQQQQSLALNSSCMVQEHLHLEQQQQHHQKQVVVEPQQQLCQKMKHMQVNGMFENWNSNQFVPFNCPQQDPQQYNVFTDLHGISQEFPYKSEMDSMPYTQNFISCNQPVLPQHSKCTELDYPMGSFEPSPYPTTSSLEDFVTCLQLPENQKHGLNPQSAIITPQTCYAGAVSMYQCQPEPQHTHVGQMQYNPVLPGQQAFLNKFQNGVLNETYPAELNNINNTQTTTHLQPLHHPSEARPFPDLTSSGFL
# FXN GAA850 act – activators of GAA850 frataxin (FXN) promoter | HEK293 lucGAA850 FXN promoter luciferase reporter, 24 h; percent of 10 µM SAHA response | AID 540364 | activation, % at 6 µM | 360,000 tested, 0.56% active;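 active = activation above the average of all compounds screened plus 3 SD, cutoff fixed separately per campaign, cut at about 7.5% in these data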;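 also: 0% = DMSO wells and 100% = 10 µM SAHA wells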
# MC4R antag cAMP – human MC4R antagonism in cAMP assay; MC4R-expressing cells, MTII-stimulated cAMP, LANCE TR-FRET; P32245; 360,000 tested, 0.48% active; inhibition, % at 6.5 µM;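 active = inhibition above its plate's cutoff, the mean of tested wells on that plate plus 3 SD, cut at about 29% in these data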;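 also: 0% = Melanotan II alone and 100% = Melanotan II plus saturating MCL0020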
#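 Material – human MC4R-expressing U2OS cells · Repeats – no replicates · Detection – TR-FRET with Eu-cAMP and labeled anti-cAMP, 671 nm · Times – compound 30 min, challenge 1 h, detection 1 h · Compound – single nominal compound dose of 6.5 µM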
# MC4R ag barr – human MC4R agonism via beta-arrestin; AID 540308; U2OS MC4R beta-arrestin complementation, luminescence; percent of melanotan II response, DMSO zero; 360,000 tested, 0.98% active; activation, % at 8.9 µM;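 active = activation above a per-plate cutoff, the mean activation of sample wells on that plate plus 3 SD, cut at about 8% in these data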
# HTR2A ag – activates the mouse 5-HT2A serotonin receptor; 360,000 tested, 0.66% active; CHO-K1 mHTR2A beta-arrestin complementation, luminescence; percent of 30 µM serotonin response; P35363; activation, % at 7.6 µM;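 active = activation above a run cutoff, the mean activation of all tested compounds plus 3 SD, cut at about 14% in these data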;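 also: 0% = plate median of compound wells and 100% = 30 µM serotonin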
# Active calls of the source: *; . = no result given. This is a sample that favours compounds with a hit; in the whole collection about 4.7% have one here.
SMILES,AHR act,FXN GAA850 act,MC4R antag cAMP,MC4R ag barr,HTR2A ag
CSc1ccc(C#N)cc1NC(=O)c1ccc(Cl)cc1Cl,59*,-2,10,-1,0
Nc1ncnc2c1ncn2[C@@H]1O[C@H](CNC(=O)[C@H](N)Cc2cscn2)[C@@H](O)[C@H]1O,.,2,1,-1,2
COc1cc(OC)cc(C(=O)NNC(=O)CCC(=O)c2cc(C)sc2C)c1,3,-1,7,2,-7
O=C(COc1ccc(/C=N/NC(=O)c2cc3ccccc3o2)cc1Cl)Nc1ccccc1,0,0,1,20*,1
CC1(C)C(=O)NCCN1C(=O)CC1C(=O)NCCN1CC(c1ccccc1)c1ccccc1 (centres undefined),5,1,3,0,-4
Cc1cccnc1NC(=O)CSc1ccc2c(c1)OCCO2,0,3,3,1,4
Cc1ccc(OC2CCN(C(=O)[C@H]3O[C@@H](n4ccc(N)nc4=O)[C@H](O)[C@@H]3O)CC2)cc1,.,.,.,.,-3
C/C(=N/OCc1ccc(Br)cc1)c1ccccn1,9,6,-3,8.6*,0
CC(C)Cn1c(-c2cccs2)nc2nc3ccccc3nc21,52*,4,2,-2,0
CC(NC(=O)c1cc2cc(F)ccc2[nH]1)c1ccccc1 (centres undefined),53*,0,20,0,-6
COc1ccc(C(=O)Nc2nnc(SCC(=O)NCc3ccco3)s2)c(OC)c1,4,-3,6,-4,-7
COc1ccc(C(O)c2nc(-c3cccc(C(C)C)c3)cs2)cc1 (centres undefined),.,0,11,1,-6
O=C(CN1CCN(c2ccccn2)CC1)Nc1ccc([N+](=O)[O-])cc1C(=O)Nc1ccccc1F,48*,1,3,0,9
Cc1cc(=O)oc2cc(OCCCC[n+]3ccccc3)ccc12,2,0,-2,-2,7
CCOc1ccccc1NC(=O)NC(=O)N(C)S(=O)(=O)c1ccc(C)cc1,64*,-1,-1,0,3
CNc1ccc(/C=C\CCCO)cn1,.,5,5,0,6
O=C(OCn1ncc(Cl)c(Cl)c1=O)c1ccc(C(F)(F)F)cc1,.,4,33*,1,5
CC12CCC(C(=O)N(c3ccc(Cl)cc3)C1=O)C2(C)C (centres undefined),1,3,8,0,0
COc1ccccc1OCc1cc(C(=O)N(C)CCC2CCCCO2)no1 (centres undefined),53*,0,-2,3,7
CCc1ccc2nc3c(c(C(=O)O)c2c1)CCC3,-2,-3,-1,0,1
COc1ccc([C@@H]2[C@@H]3C(=O)N(C(C)(C)C)C(=O)[C@@H]3[C@]3(C)C(=O)N(c4cccc(F)c4)C(=O)N23)cc1,3,2,6,-2,1
C=CCSc1cc(C)nc2c(-c3ccccc3)cnn12,99*,8,2,2,1
CCOC(=O)c1c(C)n(CCOc2ccccc2)c2ccc(O)cc12,51*,3,12,5,3
CCOC(=O)c1ccc(NC(=O)CCc2nc(-c3ccc(C)cc3)no2)cc1,0,-7,14,9.7*,-1
CC(=O)Nc1csc2ccccc12,9,0,20,-1,-3
SMILES,AHR act,FXN GAA850 act,MC4R antag cAMP,MC4R ag barr,HTR2A ag
COc1ccccc1CN(C)C(=O)c1sccc1-c1ccccc1,0,-1,10,0,-3
O=C(Oc1c(CN2CCOCC2)cc(Cl)c2cccnc12)c1cccs1,11,-1,18,-2,-14
CN1\C(=C/C=C/C=C/C=[N+](C)C)C(C)(C)c2ccccc21,.,-3,3,7,-4
CC1(C)Cc2c(cnn2-c2ccc(F)cc2)C(NC(=O)c2ccc(=O)oc2)C1 (centres undefined),0,2,-5,-2,5
COCCN(C(=O)CSc1cc(C)c2ccccc2n1)c1c(N)n(CC(C)C)c(=O)[nH]c1=O,6,-1,4,-1,-3
C[C@]12c3[nH]c4cc(-c5ccco5)ccc4c3CCN1C(=O)[C@@H](CC(=O)NCc1ccco1)C[C@@H]2C(=O)N1CCCCC1,.,0,13,-1,0
Clc1ccccc1-c1csc(Nc2cccnc2)n1,68*,1,-2,0,-5
CNC(=O)c1cc(Nc2nnc(C)c3ccccc23)ccc1OC,59*,0,-2,-1,8
CCCCN(C)C(=O)c1sc(=O)n(Cc2c(C)cccc2C)c1C,.,0,1,1,1
COc1ccc(-c2ccc(=O)n(Cc3ccccc3)n2)cc1,24,4,10,-1,1
CCN(c1ccc(NC(=O)COC(=O)CCc2cc(OC)c(OC)c(OC)c2)cc1)C(C)C,.,0,8,1,7
CC(C)(C)NC(=O)c1cc(-c2ccc3c(c2)OCO3)nc2ccccc12,70*,3,4,-1,4
CCOC(=O)N1CCN(C(=O)CN2C(=O)COc3ccc(S(=O)(=O)N4CCOCC4)cc32)CC1,-3,-2,21,-1,6
COc1cccc(/C=N/NC(=O)c2cc3c(OC)cccc3[nH]2)c1OC,54*,-1,-3,-2,-3
N/C(=N\OC(=O)c1ccc(Cl)cc1Cl)c1ccccc1,82*,-1,16,-1,5
Cc1ccc(S(=O)(=O)N2CCC(C)CC2)cc1[N+](=O)[O-],.,0,7,2,1
O=C1CC(c2ccccc2)CC(O)=C1C=Nc1ccc(Cl)cc1 (centres undefined),55*,2,3,7,1
O=S(=O)(/C=C/C=C/S(=O)(=O)c1ccccc1)c1ccccc1,.,-16,22,-1,4
C=C(C)C(COc1c2occc2cc2ccc(=O)oc12)OC(C)(C)C(O)COc1c2occc2cc2ccc(=O)oc12 (centres undefined),78*,-1,2,0,4
CCNc1nc(NCC)nc(SCCOC(=O)Nc2ccc(Cl)cc2Cl)n1,1,0,26,8.9*,-1
Brc1ccccc1-n1nnc(-c2nccs2)n1,36,5,-1,-2,-1
Cc1cccc(C(=O)Nc2sc3c(c2C(=O)O)CCC3)c1,17,-3,8,-2,2
COC(=O)c1ccc(C(=O)N2CCCC(C)(C(=O)NS(=O)(=O)C3CC3)C2)cc1 (centres undefined),.,0,1,-1,0
O=C(CN1C(=O)NC2(CCCCC2)C1=O)Nc1ccc2[nH]c(=O)[nH]c2c1,1,0,-2,-5,-10
COc1ccc(C(=O)Oc2ccc3oc(=O)sc3c2)cc1,0,1,-5,13*,13
Cc1ccc2cc3cc(C(=O)N(CC(=O)NC4CCCC4)c4cccc(C)c4C)sc3nc2c1,0,-2,34*,1,-2
COc1cccc(-c2nc(NCc3ccco3)c3ccccc3n2)c1O,4,3,-13,18*,-2
